In brackets after ≈: the same amount, converted by molar mass. Activity calls are given as the source filed them. Unless noted, the rule behind the calls is not given here.
How the values were obtained:
[1] = test system: Plasmodium falciparum; test: Antimalarial activity against chloroquine-sensitive Plasmodium falciparum D6 assessed as plasmodial LDH activity; assay type: functional, organism-based
[2] = test system: Plasmodium falciparum; test: Antimalarial activity against chloroquine-resistant Plasmodium falciparum W2 assessed as plasmodial LDH activity; assay type: functional, organism-based
[3] = test system: Vero; test: Cytotoxicity against african green monkey Vero cells upto 23.8 […] by neutral dye assay; assay type: cell-based, Chlorocebus sabaeus
Summary of the method: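 Vero monkey kidney cells were exposed to compound up to a highest concentration of 23.8, with viability read by neutral red uptake.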

[4] = Inhibition of beta-hematin formation; assay type: functional
[5] = test system: Leishmania donovani; test: Antileishmanial activity against Leishmania donovani promastigote by Alamar Blue assay; assay type: functional, organism-based
[6] = test system: Plasmodium berghei; test: Antimalarial activity against Plasmodium berghei blood-schizont in mouse malaria model assessed as elimination of parasitemia at 100 mg/kg, po for 4 days for 4 days measured after 7 days; assay type: functional, organism-based; design: dose 100 mg/kg
Summary of the method: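 P. berghei-infected mice, 6 per group, received compound orally once daily for 4 days at 10, 25, 50 or 100 mg/kg/day. "Active" meant all treated animals were parasitaemia-negative up to D+7. "Curative" meant complete parasite elimination with survival to D+60. Outcomes were recorded as cured/total.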

[7] = test system: Staphylococcus aureus; test: Antimicrobial activity against Staphylococcus aureus ATCC 29213 by CLSI method; assay type: functional, organism-based
[8] = test system: Staphylococcus aureus; test: Antimicrobial activity against methicillin-resistant Staphylococcus aureus ATCC 43300 by CLSI method; assay type: functional, organism-based
[9] = test system: Mycobacterium intracellulare; test: Antimicrobial activity against Mycobacterium intracellulare ATCC 23068 by Franzblau method; assay type: functional, organism-based
[10] = test system: Escherichia coli; test: Antimicrobial activity against Escherichia coli ATCC 35218 by CLSI method; assay type: functional, organism-based
[11] = test system: Pseudomonas aeruginosa; test: Antimicrobial activity against Pseudomonas aeruginosa ATCC 27853 by CLSI method; assay type: functional, organism-based
Summary of the method: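 Antibacterial testing used CLSI/NCCLS broth dilution for aerobically growing bacteria, with 20 as the highest test concentration.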

[12] = test system: Aspergillus fumigatus; test: Antifungal activity against Aspergillus fumigatus; assay type: functional, organism-based
Summary of the method: (§1)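 Yeasts and A. fumigatus were tested by broth microdilution following the NCCLS antifungal standards. The highest test concentration was 20.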

[13] = test system: Cryptococcus neoformans; test: Antifungal activity against Cryptococcus neoformans; assay type: functional, organism-based; summary of the method: as §1
[14] = test system: Candida albicans; test: Antifungal activity against Candida albicans at 20 ug/ml; assay type: functional, organism-based
Summary of the method: (§2)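 Broth dilution antifungal testing followed the NCCLS reference method for yeasts, with 20 as the highest test concentration. MIC was the lowest concentration with no detectable growth. MFC was the lowest concentration killing the organism.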

[15] = test system: Candida albicans; test: Fungicidal activity against Candida albicans at 20 ug/ml; assay type: functional, organism-based; summary of the method: as §2
[16] = Selectivity index, ratio of IC50 for african green monkey Vero cells to IC50 for chloroquine-sensitive Plasmodium falciparum D6; assay type: toxicity, cell-based; conditions: Vero cells versus Plasmodium falciparum D6, read-out: Ratio IC50
[17] = Selectivity index, ratio of IC50 for african green monkey Vero cells to IC50 for chloroquine-resistant Plasmodium falciparum W2; assay type: toxicity, cell-based; conditions: Vero cells versus Plasmodium falciparum W2, read-out: Ratio IC50
[18] = test system: Candida albicans; test: Antifungal activity against Candida albicans; assay type: functional, organism-based; summary of the method: as §1
[19] = Leishmania donovani, read-out: IC50
[20] = Plasmodium falciparum, D6, read-out: IC50
[21] = Plasmodium falciparum, W2, read-out: IC50

Compound	IC50 [3]	IC50 [4] [µM]	IC90 ([5]; Leishmania donovani) [µg/mL]	IC50 [5, 19] [µg/mL]	Activity [7]	Activity [8]	Activity [9]	Activity [10]	Activity [11]	Activity [12]	IC50 [13] [µg/mL]	MFC [13] [µg/mL]	MIC [13] [µg/mL]	IC50 [1, 20] [µg/mL]	IC50 [2, 21] [µg/mL]	selectivity ratio [16]	selectivity ratio [17]	IC50 [5]	IC90 [5]	further results
COc1cc(NC(C)CCCNC(=O)[C@H](CCCN)NC(=O)[C@@H](N)CCCN)c2ncccc2c1 (some centres undefined)	Non-toxic	> 1000	20 (≈ 41 µM)	4 (≈ 8.2 µM)	inactive	inactive	inactive	inactive	inactive	inactive	5.5 (≈ 11.3 µM)	20 (≈ 41 µM)	10 (≈ 20.5 µM)	–	–	–	–	–	–	IC50 [1]: Not Active; IC50 [2]: Not Active; Activity [6]: Active; Activity [14]: inactive; Activity [15]: inactive
COc1cc(NC(C)CCCNC(=O)C[C@@H](NC(=O)[C@H](N)CCCNC(=N)N)C(=O)O)c2ncccc2c1 (some centres undefined)	Non-toxic	210	33 (≈ 62.2 µM)	20.1 (≈ 37.9 µM)	inactive	inactive	inactive	inactive	inactive	–	–	–	–	3.2 (≈ 6.03 µM)	4.2 (≈ 7.92 µM)	> 7.4	> 5.6	–	–	–
COc1cc(NC(C)CCCNC(=O)CC[C@H](NC(=O)[C@@H](N)CCCNC(=N)N)C(=O)O)c2ncccc2c1 (some centres undefined)	Non-toxic	–	–	–	inactive	inactive	inactive	inactive	inactive	–	–	–	–	1.8 (≈ 3.3 µM)	1.8 (≈ 3.3 µM)	> 13.2	> 13.2	Not Active	inactive	–
COc1cc(NC(C)CCCNC(=O)C[C@H](NC(=O)[C@@H](N)CCCN)C(=O)O)c2nc(C(C)(C)C)ccc2c1 (some centres undefined)	Non-toxic	40	36 (≈ 66.1 µM)	20 (≈ 36.7 µM)	inactive	inactive	inactive	inactive	inactive	inactive	4 (≈ 7.34 µM)	20 (≈ 36.7 µM)	20 (≈ 36.7 µM)	2.7 (≈ 4.96 µM)	3 (≈ 5.51 µM)	> 8.8	> 7.9	–	–	IC50 [18]: 15 µg/mL (≈ 27.5 µM); MFC [18]: 20 µg/mL (≈ 36.7 µM); MIC [18]: 20 µg/mL (≈ 36.7 µM)
COc1cc(NC(C)CCCNC(=O)NCCC[C@@H](N)C(=O)O)c2nc(C(C)(C)C)ccc2c1 (some centres undefined)	Non-toxic	250	–	–	inactive	inactive	inactive	inactive	inactive	–	–	–	–	4.2 (≈ 8.87 µM)	4.76 (≈ 10.1 µM)	> 5.5	5	Not Active	inactive	–
COc1cc(NC(C)CCCNC(=O)C[C@@H](NC(=O)[C@H](N)CCCNC(=N)N)C(=O)O)c2nc(C(C)(C)C)ccc2c1 (some centres undefined)	Non-toxic	127	–	–	inactive	inactive	inactive	inactive	inactive	–	–	–	–	1.8 (≈ 3.07 µM)	2.6 (≈ 4.43 µM)	> 13.2	> 9.1	Not Active	inactive	Activity [6]: Active
COc1cc(NC(C)CCCNC(=O)C[C@@H](NC(=O)[C@H](N)CCCCN)C(=O)O)c2ncccc2c1 (some centres undefined)	Non-toxic	160	–	–	inactive	inactive	inactive	inactive	inactive	inactive	4.5 (≈ 8.95 µM)	10 (≈ 19.9 µM)	10 (≈ 19.9 µM)	2.4 (≈ 4.78 µM)	3.2 (≈ 6.37 µM)	> 9.9	> 7.4	Not Active	inactive	Activity [14]: inactive; Activity [15]: inactive

From ChEMBL document CHEMBL2021883, “Amino acid, dipeptide and pseudodipeptide conjugates of ring-substituted 8-aminoquinolines: synthesis and evaluation of anti-infective, β-haematin inhibition and cytotoxic activities” (Eur J Med Chem, 2012)
